A short description of assay [1]: hit retest on RPL19A-GFP reporter strain – cell-based, S. cerevisiae, flow cytometry, cherry picks, mother/daughter gates, confirmation (AID 2270;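 active = GFP response below 50% of the DMSO control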). Conditions: 3 h, at 10 µM, stronger effect = lower value, 100 = same GFP as DMSO wells.
A short description of assay [2]: yeast TOR pathway reporter LAP4-GFP change – cell-based, cherry picks, flow cytometry, mother/daughter gates, confirmation (AID 2271;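 active = GFP response above 150% of the DMSO control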;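 note: ratio of sample to DMSO plate mean so 100% equals DMSO level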). Conditions: S. cerevisiae LAP4-GFP strain, 3 h, at 10 µM, stronger effect = higher value, 100 means same as DMSO control. An outline of the steps: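 Material – Alexa Fluor 633-labelled Saccharomyces cerevisiae GFP-fusion strain, single-plex · Incubation – compound exposure 3 h at 30 °C, end-over-end rotation · Measured by – GFP by flow cytometry · Measure – median GFP fluorescence as percent of plate-mean DMSO wells · Control set – positive rapamycin (400 ng/mL), negative DMSO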

The nature of assay [3]: TOR pathway reporter MEP2-GFP, retest of hits – S. cerevisiae, flow cytometry GFP, cherry picks, confirmation (AID 2272;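 active = GFP response above 150% of the DMSO control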;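 note: ratio of well signal to plate DMSO mean so 100% equals DMSO level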). As to conditions: S. cerevisiae MEP2-GFP strain, 3 h, at 10 µM, stronger effect = higher value.
A short description of assay [4]: yeast AGP1-GFP fluorescence change, single-dose – cell-based, flow cytometry, S. cerevisiae, cherry picks, confirmation (AID 2273).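 Note: median GFP channel fluorescence over the whole cell population gate.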 As to conditions: S. cerevisiae AGP1-GFP strain, 3 h, at 10 µM.
Assay [5] in a line: TOR pathway CIT2 reporter hit retest – S. cerevisiae, GFP fusion, cherry picks, mother/daughter gates, confirmation (AID 2274). As to conditions: S. cerevisiae CIT2-GFP strain, flow cytometry, 3 h, at 10 µM, stronger effect = higher value.
The nature of assay [6]: green-channel fluorescence artefact in S. cerevisiae – s288c strain, artefact control for yeast TOR pathway GFP screen, dose response (AID 2757;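 active = fluorescence span over the dose series, or activity score, above about 33, limit read from the data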;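 note: thousands of bead-calibrated equivalent soluble fluorophore molecules from median cell fluorescence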). As to conditions: 520 nm autofluorescence, flow cytometry, 3 h, at 33 µM, stronger effect = higher value, zero means same as solvent-only cells.
Where [7] appears, read: measured here: daughter cell gate.
The mark [8] stands for this setting: measured here: mother cell gate.
[9] abbreviates: measured here: daughter cell gate response.
The mark [10] stands for this setting: measured here: mother cell gate response.

Molecules are shown by their SMILES. Some of the results follow. Activity calls are given as the source filed them.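 Rule for the calls, unless noted: active = GFP response above 150% of the DMSO level; inconclusive = fewer than 70 events counted for a yeast strain; inactive = the rest.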

As to `O=C1c2cccc3cccc(c23)C(=O)N1c1nncs1`, the GFP response vs DMSO is 103% (inactive) in assay [1], 102% in assay [1] (setting [7]), 103% in assay [1] (setting [8]) and 102% (inactive) in assay [3]. In addition, the figures for the GFP response relative to DMSO in assay [2], in assay [2] (setting [9]) and in assay [2] (setting [10]) were 91.4% (inactive), 94.1% and 92.1%, respectively. Also, the GFP response, % of DMSO in assay [4] was 99.8% (inactive); in assay [5] it was 96.5% (inactive); in assay [5] (setting [7]), 94.8%; in assay [5] (setting [8]) it was 99.8%.
`O=S(=O)(Nc1ccc(Br)cc1)c1cccc2nonc12`: the GFP response vs DMSO in assay [1] was 97.4% (inactive); in assay [1] (setting [7]), 97.5%; in assay [1] (setting [8]) it was 98.3%; in assay [3] it was 99.5% (inactive). The GFP response relative to DMSO in assay [2] is 96.5% (inactive); in assay [2] (setting [9]), 95%; in assay [2] (setting [10]) it was 95.6%. For the same molecule, the GFP response, % of DMSO in assay [4] was 93.8% (inactive); in assay [5], 97.8% (inactive); in assay [5] (setting [7]) it was 98.3%; in assay [5] (setting [8]), 95.6%.
Turning to `CSC1=NS(=O)(=O)c2c(C)nn(C)c2S1`, the GFP response vs DMSO in assay [1] was 88.7% (inactive); in assay [1] (setting [7]), 91%; in assay [1] (setting [8]), 85.8%; in assay [3], 110% (inactive). The results for the GFP response relative to DMSO in assay [2], in assay [2] (setting [9]) and in assay [2] (setting [10]) were 156% (active), 159% and 152%, respectively. Moreover, the GFP response, % of DMSO in assay [4] is 104% (inactive); in assay [5] it was 84.7% (inactive); in assay [5] (setting [7]) it was 90.5%; in assay [5] (setting [8]), 78.1%.
With `Cc1ccc(C(=O)c2c3ccccc3[n+]([O-])n2CCO)cc1`, the GFP response vs DMSO in assay [1] is 97% (inactive); in assay [1] (setting [7]) it was 97.4%; in assay [1] (setting [8]) it was 96.6%; in assay [3], 98.3% (inactive). For the same molecule, the GFP response relative to DMSO is 96.7% (inactive) in assay [2], 96% in assay [2] (setting [9]) and 94% in assay [2] (setting [10]). Also, the GFP response, % of DMSO was 97.6% (inactive) in assay [4], 96.9% (inactive) in assay [5], 99.1% in assay [5] (setting [7]) and 97.3% in assay [5] (setting [8]).
Regarding `CN1CCN(/N=C/c2c3ccccc3c(Cl)c3ccccc23)CC1`, the GFP response vs DMSO in assay [1] is 94.9% (inactive); in assay [1] (setting [7]) it was 95%; in assay [1] (setting [8]), 94%; in assay [3] it was 105% (inactive). Also, the GFP response relative to DMSO was 105% (inactive) in assay [2], 101% in assay [2] (setting [9]) and 101% in assay [2] (setting [10]). Besides, the GFP response, % of DMSO in assay [4] is 99.8% (inactive); in assay [5] it was 101% (inactive); in assay [5] (setting [7]), 102%; in assay [5] (setting [8]), 95.7%.
On to `O=C(Nc1cccc(Cl)c1N1CCCC1)c1ccc([N+](=O)[O-])o1`, for which the GFP response vs DMSO was 99.2% (inactive) in assay [1], 96.4% in assay [1] (setting [7]), 95.8% in assay [1] (setting [8]) and 100% (inactive) in assay [3]. Further, the GFP response relative to DMSO in assay [2] was 99.2% (inactive); in assay [2] (setting [9]) it was 92.8%; in assay [2] (setting [10]), 96.1%. In addition, the GFP response, % of DMSO in assay [4] is 97.6% (inactive); in assay [5], 99.7% (inactive); in assay [5] (setting [7]), 99.1%; in assay [5] (setting [8]), 91.4%.
Consider `CCc1ccc(NC(=O)c2nc(S(=O)(=O)Cc3ccccc3)ncc2Cl)cc1`, for which the GFP response vs DMSO was 94.8% (inactive) in assay [1], 94.2% in assay [1] (setting [7]), 93.8% in assay [1] (setting [8]) and 97.5% (inactive) in assay [3]. The GFP response relative to DMSO was 126% (inactive) in assay [2], 118% in assay [2] (setting [9]) and 124% in assay [2] (setting [10]). Further, the GFP response, % of DMSO was 96% (inactive) in assay [4], 87.8% (inactive) in assay [5], 90.9% in assay [5] (setting [7]) and 82.8% in assay [5] (setting [8]).
As for `Cc1ccnc(N2C(=O)c3cccc4c([N+](=O)[O-])ccc(c34)C2=O)c1`, the GFP response vs DMSO in assay [1] is 102% (inactive); in assay [1] (setting [7]), 101%; in assay [1] (setting [8]), 95%; in assay [3] it was 318% (active). Moreover, the GFP response relative to DMSO in assay [2] was 182% (active); in assay [2] (setting [9]), 177%; in assay [2] (setting [10]) it was 178%. In addition, the GFP response, % of DMSO is 123% (inactive) in assay [4], 177% (active) in assay [5], 159% in assay [5] (setting [7]) and 164% in assay [5] (setting [8]).
Turning to `CCC(=O)Oc1oc(-c2ccccc2)nc1C=Nc1ccc(C)cc1`, the GFP response vs DMSO in assay [1] is 103% (inactive); in assay [1] (setting [7]), 103%; in assay [1] (setting [8]), 103%; in assay [3], 126% (inactive). The GFP response relative to DMSO in assay [2] was 111% (inactive); in assay [2] (setting [9]), 113%; in assay [2] (setting [10]), 113%. Further, the GFP response, % of DMSO in assay [4] was 102% (inactive); in assay [5] it was 108% (inactive); in assay [5] (setting [7]), 110%; in assay [5] (setting [8]) it was 109%.
On to `Oc1c(CN2CCN(c3ccc(F)cc3)CC2)cc(Cl)c2cccnc12`, for which the GFP response vs DMSO in assay [1] is 101% (inactive); in assay [1] (setting [7]) it was 102%; in assay [1] (setting [8]), 94.3%; in assay [3], 187% (active). The GFP response relative to DMSO was 264% (active) in assay [2], 253% in assay [2] (setting [9]) and 245% in assay [2] (setting [10]). The GFP response, % of DMSO in assay [4] is 104% (inactive); in assay [5] it was 141% (inactive); in assay [5] (setting [7]) it was 159%; in assay [5] (setting [8]), 125%. Moreover, the fluorescence change (kMESF span) in assay [6] was 0.21 (inactive).
Take `Oc1ccc2ccccc2c1N=Nc1nccs1`: the GFP response vs DMSO is 101% (inactive) in assay [1], 98.1% in assay [1] (setting [7]), 98% in assay [1] (setting [8]) and 116% (inactive) in assay [3]. Moreover, the results for the GFP response relative to DMSO in assay [2], in assay [2] (setting [9]) and in assay [2] (setting [10]) were 163% (active), 151% and 165%, respectively. Also, the GFP response, % of DMSO in assay [4] is 89.3% (inactive); in assay [5], 105% (inactive); in assay [5] (setting [7]) it was 101%; in assay [5] (setting [8]), 102%. Moreover, the fluorescence change (kMESF span) in assay [6] is 0.51 (inactive).

For the origin of these results see PubChem BioAssay.
